Assay [1] concerns MDA-MB-231. The experiment in a line: Antiproliferative activity against human MDA-MB-231 cells incubated for 72 hrs by MTT assay. Type of assay: functional, cell-based. To be noted: MDA-MB-231, 72 h. The essentials: (§1)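 Cells seeded at 5 × 10^3/well and allowed to attach overnight, then washed with PBS. Compound diluted from 10 mM DMSO stock into medium (100 ng/mL HGF added for c-Met-expressing cells), in triplicate, 72 h at 37 °C. MTT added for 4 h, formazan dissolved in DMSO, absorbance read at 570 nm. Cell numbers taken from a standard curve; IC50 calculated.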

Assay [2] concerns MCF7. The assay can be described thus: Antiproliferative activity against human MCF7 cells incubated for 72 hrs by MTT assay. Type of assay: functional, cell-based. Particulars: MCF7, 72 h. The essentials:
as §1
A general note: Formazan colour is commonly taken as a measure of viable cells.

As a reminder, the IC50 is the concentration that inhibits the measured activity by half. The low end stands for higher potency, the high end for lower potency. Regarding `CC(=O)C1=C(O)C=C2Oc3c4c(c(C)c(O)c3[C@]2(C)C1=O)OC(c1ccc(OCc2c(F)cccc2Cl)cc1)CC4=O` (some centres not stated), the IC50 amounted to 4420 nM in assay [1] and 3090 nM in assay [2].

For `CC(=O)C1=C(O)C=C2Oc3c4c(c(C)c(O)c3[C@]2(C)C1=O)OC(c1ccc(Cl)cc1Cl)CC4=O` (some centres not stated), the IC50 in assay [1] amounted to 4010 nM; in assay [2], 3640 nM.

Regarding `CC(=O)C1=C(O)C=C2Oc3c(C(=O)/C=C/c4ccc(C(=O)O)cc4)c(O)c(C)c(O)c3[C@]2(C)C1=O`, the IC50 in assay [1] was determined as 10600 nM; in assay [2], 9380 nM.

With `CC(=O)C1=C(O)C=C2Oc3c4c(c(C)c(O)c3[C@]2(C)C1=O)OC(c1ccc(C)cc1)CC4=O` (some centres not stated), the IC50 stood at 5990 nM in assay [1] and 4210 nM in assay [2].

With `COc1cc(/C=C/C(=O)c2c(O)c(C)c(O)c3c2OC2=CC(O)=C(C(C)=O)C(=O)[C@]23C)cc(OC)c1OC`, the IC50 was 1630 nM in assay [1] and 1220 nM in assay [2].

Consider `CCOc1ccc(C2CC(=O)c3c(c(C)c(O)c4c3OC3=CC(O)=C(C(C)=O)C(=O)[C@]34C)O2)cc1` (some centres not stated), for which the IC50 was 3680 nM in assay [1] and 3360 nM in assay [2].

In the case of `CCOc1ccccc1C1CC(=O)c2c(c(C)c(O)c3c2OC2=CC(O)=C(C(C)=O)C(=O)[C@]23C)O1` (some centres not stated), the results for the IC50 in assay [1] and in assay [2] were 6130 nM and 5920 nM, respectively.

As to `CC(=O)C1=C(O)C=C2Oc3c4c(c(C)c(O)c3[C@]2(C)C1=O)OC(c1cccc(Cl)c1)CC4=O` (some centres not stated), the values for the IC50 in assay [1] and in assay [2] were 6410 nM and 6320 nM, respectively.

With `CC(=O)C1=C(O)C=C2Oc3c(C(=O)CC(O)c4cc(Cl)cc(Cl)c4)c(O)c(C)c(O)c3[C@]2(C)C1=O` (some centres not stated), the IC50 in assay [1] was found to be 4440 nM; in assay [2], 5810 nM.

As for `CC(=O)C1=C(O)C=C2Oc3c(C(=O)/C=C/c4cc(C(F)(F)F)cc(C(F)(F)F)c4)c(O)c(C)c(O)c3[C@]2(C)C1=O`, the IC50 in assay [1] is 720 nM; in assay [2], 910 nM.

`CC(=O)C1=C(O)C=C2Oc3c(C(=O)/C=C/c4ccccc4F)c(O)c(C)c(O)c3[C@]2(C)C1=O`: the values for the IC50 in assay [1] and in assay [2] were 3540 nM and 3740 nM, respectively.

In the case of `CC(=O)C1=C(O)C=C2Oc3c(C(=O)/C=C/c4ccc(C)cc4)c(O)c(C)c(O)c3[C@]2(C)C1=O`, the IC50 in assay [1] came out at 1650 nM; in assay [2] it was 1330 nM.

On to `CC(=O)C1=C(O)C=C2Oc3c(C(=O)/C=C/c4ccc(C(F)(F)F)cc4)c(O)c(C)c(O)c3[C@]2(C)C1=O`, for which the IC50 in assay [1] was determined as 710 nM; in assay [2], 730 nM.

As for `CC(=O)C1=C(O)C=C2Oc3c(C(=O)/C=C/c4cc(Cl)cc(Cl)c4)c(O)c(C)c(O)c3[C@]2(C)C1=O`, the half-inhibitory concentration (IC50) was determined as 2950 nM in assay [1] and 2440 nM in assay [2].

With `CC(=O)C1=C(O)C=C2Oc3c(C(=O)/C=C/c4ccc(OCc5ccccc5)cc4)c(O)c(C)c(O)c3[C@]2(C)C1=O`, the IC50 was 950 nM in assay [1] and 1140 nM in assay [2].

Turning to `CC(=O)C1=C(O)C=C2Oc3c(C(=O)/C=C/c4ccccc4)c(O)c(C)c(O)c3[C@]2(C)C1=O`, the IC50 in assay [1] is 5100 nM; in assay [2] it was 4500 nM.

Consider `CCCCOc1ccc(/C=C/C(=O)c2c(O)c(C)c(O)c3c2OC2=CC(O)=C(C(C)=O)C(=O)[C@]23C)cc1`, for which the figures for the IC50 in assay [1] and in assay [2] were 620 nM and 530 nM, respectively.

In the case of `CC(=O)C1=C(O)C=C2Oc3c4c(c(C)c(O)c3[C@]2(C)C1=O)OC(c1ccc(F)cc1)CC4=O` (some centres not stated), the 50% inhibitory concentration (IC50) is 6890 nM in assay [1] and 6220 nM in assay [2].

`CC(=O)C1=C(O)C=C2Oc3c4c(c(C)c(O)c3[C@]2(C)C1=O)OC(c1ccc(C(C)(C)C)cc1)CC4=O` (some centres not stated): the IC50 in assay [1] was determined as 3650 nM; in assay [2], 3430 nM.

On to `COc1cccc(C2CC(=O)c3c(c(C)c(O)c4c3OC3=CC(O)=C(C(C)=O)C(=O)[C@]34C)O2)c1` (some centres not stated), for which the half-inhibitory concentration (IC50) was found to be 2940 nM in assay [1] and 3730 nM in assay [2].

Take `CC(=O)C1=C(O)C=C2Oc3c(C(=O)/C=C/c4ccc(OCc5c(F)cccc5Cl)cc4)c(O)c(C)c(O)c3[C@]2(C)C1=O`: the results for the half-inhibitory concentration (IC50) in assay [1] and in assay [2] were 930 nM and 870 nM, respectively.

On to `CC(=O)C1=C(O)C=C2Oc3c(C(=O)/C=C/c4cccc(C(F)(F)F)c4)c(O)c(C)c(O)c3[C@]2(C)C1=O`, for which the IC50 in assay [1] worked out at 1160 nM; in assay [2], 1230 nM.

Regarding `COc1ccc(/C=C/C(=O)c2c(O)c(C)c(O)c3c2OC2=CC(O)=C(C(C)=O)C(=O)[C@]23C)cc1`, the IC50 in assay [1] came out at 960 nM; in assay [2] it was 970 nM.

Consider `CC(=O)C1=C(O)C=C2Oc3c4c(c(C)c(O)c3[C@]2(C)C1=O)OC(c1ccc(OCc2ccccc2)cc1)CC4=O` (some centres not stated), for which the IC50 in assay [1] was 5710 nM; in assay [2], 6530 nM.

Consider `CC(=O)C1=C(O)C=C2Oc3c(C(=O)CC(O)c4cc(C(F)(F)F)cc(C(F)(F)F)c4)c(O)c(C)c(O)c3[C@]2(C)C1=O` (some centres not stated), for which the IC50 in assay [1] is 1560 nM; in assay [2] it was 5240 nM.

On to `CC(=O)C1=C(O)C=C2Oc3c(C(=O)/C=C/c4c(F)cccc4F)c(O)c(C)c(O)c3[C@]2(C)C1=O`, for which the IC50 in assay [1] is 2380 nM; in assay [2], 1960 nM.

Take `CC(=O)C1=C(O)C=C2Oc3c(C(=O)/C=C/c4ccc(-c5ccccc5)cc4)c(O)c(C)c(O)c3[C@]2(C)C1=O`: the IC50 in assay [1] is 720 nM; in assay [2] it was 740 nM.

Regarding `CC(=O)C1=C(O)C=C2Oc3c(C(=O)/C=C/c4cccc(F)c4)c(O)c(C)c(O)c3[C@]2(C)C1=O`, the IC50 in assay [1] turned out to be 4790 nM; in assay [2] it was 3630 nM.

For the compound `CC(=O)C1=C(O)C=C2Oc3c(C(=O)/C=C/c4ccc(F)cc4)c(O)c(C)c(O)c3[C@]2(C)C1=O`, the IC50 worked out at 3310 nM in assay [1] and 2980 nM in assay [2].

With `COc1cc(F)c(/C=C/C(=O)c2c(O)c(C)c(O)c3c2OC2=CC(O)=C(C(C)=O)C(=O)[C@]23C)cc1OC`, the figures for the IC50 in assay [1] and in assay [2] were 1150 nM and 930 nM, respectively.

For `CC(=O)C1=C(O)C=C2Oc3c(C(=O)/C=C/c4ccc(C(C)(C)C)cc4)c(O)c(C)c(O)c3[C@]2(C)C1=O`, the IC50 worked out at 1030 nM in assay [1] and 840 nM in assay [2].

As for `CCOc1ccccc1/C=C/C(=O)c1c(O)c(C)c(O)c2c1OC1=CC(O)=C(C(C)=O)C(=O)[C@]12C`, the IC50 stood at 2030 nM in assay [1] and 2180 nM in assay [2].

Regarding `CC(=O)C1=C(O)C=C2Oc3c4c(c(C)c(O)c3[C@]2(C)C1=O)OC(c1c(Cl)cccc1Cl)CC4=O` (some centres not stated), the figures for the IC50 in assay [1] and in assay [2] were 4310 nM and 4920 nM, respectively.

Regarding `CCSc1ccc(/C=C/C(=O)c2c(O)c(C)c(O)c3c2OC2=CC(O)=C(C(C)=O)C(=O)[C@]23C)cc1`, the IC50 amounted to 730 nM in assay [1] and 540 nM in assay [2].

With `CC(=O)C1=C(O)C=C2Oc3c4c(c(C)c(O)c3[C@]2(C)C1=O)OC(c1ccccc1)CC4=O` (some centres not stated), the half-maximal inhibitory concentration (IC50) in assay [1] was determined as 8040 nM; in assay [2] it was 7260 nM.

Consider `CC(=O)C1=C(O)C=C2Oc3c(C(=O)/C=C/c4ccc(OCc5ccc(F)cc5)cc4)c(O)c(C)c(O)c3[C@]2(C)C1=O`, for which the figures for the IC50 in assay [1] and in assay [2] were 910 nM and 750 nM, respectively.

As for `CC(=O)C1=C(O)C=C2Oc3c(C(=O)/C=C/c4cccc(Cl)c4)c(O)c(C)c(O)c3[C@]2(C)C1=O`, the IC50 in assay [1] was 3920 nM; in assay [2] it was 2700 nM.

`CCCCOc1ccc(C2CC(=O)c3c(c(C)c(O)c4c3OC3=CC(O)=C(C(C)=O)C(=O)[C@]34C)O2)cc1` (some centres not stated): the IC50 in assay [1] amounted to 2230 nM; in assay [2], 2910 nM.

As for `CC(=O)C1=C(O)C=C2Oc3c4c(c(C)c(O)c3[C@]2(C)C1=O)OC(c1ccc(OCc2ccc(F)cc2)cc1)CC4=O` (some centres not stated), the IC50 in assay [1] was determined as 5580 nM; in assay [2] it was 4320 nM.

For the compound `CC(=O)C1=C(O)C=C2Oc3c(C(=O)/C=C/c4ccc(Cl)cc4)c(O)c(C)c(O)c3[C@]2(C)C1=O`, the IC50 was found to be 2630 nM in assay [1] and 2100 nM in assay [2].

For the compound `CC(=O)C1=C(O)C=C2Oc3c4c(c(C)c(O)c3[C@]2(C)C1=O)OC(c1ccc(C(F)(F)F)cc1)CC4=O` (some centres not stated), the IC50 is 3930 nM in assay [1] and 4770 nM in assay [2].

For `CC(=O)C1=C(O)C=C2Oc3c4c(c(C)c(O)c3[C@]2(C)C1=O)OC(c1ccc(OC(F)(F)F)cc1)CC4=O` (some centres not stated), the IC50 came out at 1790 nM in assay [1] and 1510 nM in assay [2].

As to `CC(=O)C1=C(O)C=C2Oc3c(C(=O)/C=C/c4ccc(OCCC(C)C)cc4)c(O)c(C)c(O)c3[C@]2(C)C1=O`, the IC50 in assay [1] worked out at 580 nM; in assay [2], 390 nM.

`CC(=O)C1=C(O)C=C2Oc3c4c(c(C)c(O)c3[C@]2(C)C1=O)OC(c1ccc(C(=O)O)cc1)CC4=O` (some centres not stated): the IC50 in assay [1] was 14400 nM; in assay [2], 12800 nM.

Turning to `CC(=O)C1=C(O)C=C2Oc3c(C(=O)/C=C/c4cc(F)cc(F)c4)c(O)c(C)c(O)c3[C@]2(C)C1=O`, the IC50 in assay [1] was determined as 2090 nM; in assay [2], 1820 nM.

With `CSc1ccc(/C=C/C(=O)c2c(O)c(C)c(O)c3c2OC2=CC(O)=C(C(C)=O)C(=O)[C@]23C)cc1`, the IC50 in assay [1] worked out at 890 nM; in assay [2] it was 720 nM.

`CC(=O)C1=C(O)C=C2Oc3c(C(=O)/C=C/c4ccc(Cl)cc4Cl)c(O)c(C)c(O)c3[C@]2(C)C1=O`: the IC50 in assay [1] worked out at 1360 nM; in assay [2], 930 nM.

For `CCOc1ccc(/C=C/C(=O)c2c(O)c(C)c(O)c3c2OC2=CC(O)=C(C(C)=O)C(=O)[C@]23C)cc1`, the IC50 in assay [1] came to 840 nM; in assay [2], 710 nM.

Take `CC(=O)C1=C(O)C=C2Oc3c(C(=O)/C=C/c4ccc(-c5ccc(F)cc5)cc4)c(O)c(C)c(O)c3[C@]2(C)C1=O`: the IC50 in assay [1] turned out to be 680 nM; in assay [2], 520 nM.

On to `CC(=O)C1=C(O)C=C2Oc3c(C(=O)/C=C/c4c(Cl)cccc4Cl)c(O)c(C)c(O)c3[C@]2(C)C1=O`, for which the results for the IC50 in assay [1] and in assay [2] were 5690 nM and 1530 nM, respectively.

For `CC(=O)C1=C(O)C=C2Oc3c(C(=O)/C=C/c4ccc(Br)cc4)c(O)c(C)c(O)c3[C@]2(C)C1=O`, the IC50 amounted to 1530 nM in assay [1] and 1130 nM in assay [2].

Source of the values: ChEMBL document CHEMBL5252537, “Usnic Acid Benzylidene Analogues as Potent Mechanistic Target of Rapamycin Inhibitors for the Control of Breast Malignancies” (J Nat Prod, 2017).
